Assay results from ChEMBL document CHEMBL1629437, “A novel PET marker for in vivo quantification of myelination” (Bioorg Med Chem, 2010).
Values belong to the compound of their own block, whether it stands above or below them. Activity calls are given as the source filed them.

Assays:
Mus musculus [1] = species: Mus musculus; assay: Binding affinity to myelin sheath in Plp-Akt-DD transgenic mouse corpus callosum by fluorescence assay; format: tissue-based
Method in brief: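 Perfusion-fixed (4% PFA) brains from Plp-Akt-DD mice and wild-type SWR/J littermates (5 months old) were cut into 10 μm coronal cryosections and stained in vitro with 10 μM MeDAS. Fluorescence was imaged in the corpus callosum from the midline to below the apex of the cingulum, 8 images per mouse, 20× objective. Images were thresholded against Black-Gold reactivity and intensity was expressed relative to WT set at 100. n = 4, unpaired Student's t-test.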

Mus musculus [2] = species: Mus musculus; assay: Binding affinity to myelin sheath in Plp-Akt-DD transgenic mouse corpus callosum at 10 uM after 20 mins; format: tissue-based; conditions: tested as the 11C-labelled form
Mus musculus [3] = assay: In vivo binding affinity to myelin sheath in Plp-Akt-DD transgenic mouse corpus callosum at 25 mg/kg, iv after 30 mins by fluorescent microscopic analysis; format: functional, organism-based; set-up: dose 25 mg/kg; conditions: tested as the 11C-labelled form
Method in brief: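 Anesthetized Plp-Akt-DD mice and control littermates received MeDAS, 25 mg/kg (about 0.5 mg), by tail vein. After 30 min they were perfused with saline and then 4% PFA. Brains were postfixed overnight, cryoprotected in 30% sucrose and cut into 10 μm cryosections. Sections were imaged directly by fluorescence microscopy, with Black-Gold staining done for comparison.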

Stomach [4] = assay: Biodistribution in Swiss-Webster mouse stomach at 3.7 MBq, iv after 30 mins; format: ADME, organism-based; conditions: in vivo, 0.5 h
Method in brief: (§1)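 About 3.7 MBq (100 μCi) of [11C]MeDAS was given by tail vein to Swiss-Webster mice, which were euthanized by cardiac excision at 5, 30 and 60 min. Heart, liver, spleen, lung, kidney, stomach and intestine were removed and counted in an automatic gamma well-counter. Results are %ID/organ, n = 3, mean ± SD.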

Heart [5] = assay: Biodistribution in Swiss-Webster mouse heart at 3.7 MBq, iv after 5 mins; format: ADME, organism-based; conditions: in vivo; method in brief: as §1
Kidney [6] = assay: Biodistribution in Swiss-Webster mouse kidney at 3.7 MBq, iv after 60 mins; format: ADME, organism-based; conditions: in vivo, 1 h; method in brief: as §1
[7] = Octanol-water partition coefficient, log P of the compound at pH 7.4; format: physicochemical
Method in brief: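 [11C]MeDAS (about 500,000 cpm, >98% radiochemical purity) was partitioned between n-octanol and phosphate buffer (pH 7.40) by vortexing 3 min at room temperature, then centrifuged at 3500 rpm for 5 min. The octanol layer was re-partitioned until values were consistent. logP = log of cpm/g octanol over cpm/g buffer, in triplicate.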

Spleen [8] = assay: Biodistribution in Swiss-Webster mouse spleen at 3.7 MBq, iv after 5 mins; format: ADME, organism-based; conditions: in vivo; method in brief: as §1
[9] = Drug uptake in Swiss-Webster mouse corpus callosum at 111 MBq, iv after 20 mins by magnetic resonance imaging analysis in presence of BDB; format: ADME, organism-based; conditions: in vivo
[10] = Drug uptake in Plp-Akt-DD transgenic mouse corpus callosum 7.4 MBq, iv after 90 mins by microPET imaging analysis; conditions: in vivo, 1.5 h
Brain [11] = assay: Drug uptake in Swiss-Webster mouse brain at 111 MBq, iv after 20 mins by autoradiography; format: ADME, organism-based; conditions: in vivo
Heart [12] = assay: Biodistribution in Swiss-Webster mouse heart at 3.7 MBq, iv after 30 mins; format: ADME, organism-based; conditions: in vivo, 0.5 h; method in brief: as §1
Brain [13] = assay: Biodistribution in Swiss-Webster mouse brain at 3.7 MBq, iv after 60 mins; format: ADME, organism-based; conditions: in vivo, 1 h
Method in brief: (§2)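 [11C]MeDAS, up to 3.7 MBq (100 μCi), was injected into the tail vein of Swiss-Webster mice (20-25 g). Brains were removed at 5, 30 and 60 min, weighed and gamma-counted. Decay-corrected uptake is given as %ID/organ, n = 3, mean ± SD.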

Kidney [14] = assay: Biodistribution in Swiss-Webster mouse kidney at 3.7 MBq, iv after 30 mins; format: ADME, organism-based; conditions: in vivo, 0.5 h; method in brief: as §1
Spleen [15] = assay: Biodistribution in Swiss-Webster mouse spleen at 3.7 MBq, iv after 60 mins; format: ADME, organism-based; conditions: in vivo, 1 h; method in brief: as §1
Heart [16] = assay: Biodistribution in Swiss-Webster mouse heart at 3.7 MBq, iv after 60 mins; format: ADME, organism-based; conditions: in vivo, 1 h; method in brief: as §1
Kidney [17] = assay: Biodistribution in Swiss-Webster mouse kidney at 3.7 MBq, iv after 5 mins; format: ADME, organism-based; conditions: in vivo; method in brief: as §1
Brain [18] = assay: Drug uptake in Plp-Akt-DD transgenic mouse brain at 7.4 MBq, iv after 90 mins by microPET imaging analysis; conditions: in vivo, 1.5 h
Lung [19] = assay: Biodistribution in Swiss-Webster mouse lung at 3.7 MBq, iv after 30 mins; format: ADME, organism-based; conditions: in vivo, 0.5 h; method in brief: as §1
Spleen [20] = assay: Biodistribution in Swiss-Webster mouse spleen at 3.7 MBq, iv after 30 mins; format: ADME, organism-based; conditions: in vivo, 0.5 h; method in brief: as §1
Stomach [21] = assay: Biodistribution in Swiss-Webster mouse stomach at 3.7 MBq, iv after 5 mins; format: ADME, organism-based; conditions: in vivo; method in brief: as §1
[22] = Drug uptake in Swiss-Webster mouse corpus callosum at 111 MBq, iv after 20 mins by magnetic resonance imaging analysis; format: ADME, organism-based; conditions: in vivo
Liver [23] = assay: Biodistribution in Swiss-Webster mouse liver at 3.7 MBq, iv after 30 mins; format: ADME, organism-based; conditions: in vivo, 0.5 h; method in brief: as §1
Stomach [24] = assay: Biodistribution in Swiss-Webster mouse stomach at 3.7 MBq, iv after 60 mins; format: ADME, organism-based; conditions: in vivo, 1 h; method in brief: as §1
Liver [25] = assay: Biodistribution in Swiss-Webster mouse liver at 3.7 MBq, iv after 5 mins; format: ADME, organism-based; conditions: in vivo; method in brief: as §1
[26] = Drug uptake in Swiss-Webster mouse corpus callosum at 111 MBq, iv; conditions: in vivo
Brain [27] = assay: Biodistribution in Swiss-Webster mouse brain at 3.7 MBq, iv after 30 mins; format: ADME, organism-based; conditions: in vivo, 0.5 h; method in brief: as §2
Brain [28] = assay: Biodistribution in Swiss-Webster mouse brain at 3.7 MBq, iv after 5 mins; format: ADME, organism-based; conditions: in vivo; method in brief: as §2
Lung [29] = assay: Biodistribution in Swiss-Webster mouse lung at 3.7 MBq, iv after 60 mins; format: ADME, organism-based; conditions: in vivo, 1 h; method in brief: as §1
Intestine [30] = assay: Biodistribution in Swiss-Webster mouse intestine at 3.7 MBq, iv after 30 mins; format: ADME, organism-based; conditions: in vivo, 0.5 h; method in brief: as §1
Lung [31] = assay: Biodistribution in Swiss-Webster mouse lung at 3.7 MBq, iv after 5 mins; format: ADME, organism-based; conditions: in vivo; method in brief: as §1
Intestine [32] = assay: Biodistribution in Swiss-Webster mouse intestine at 3.7 MBq, iv after 5 mins; format: ADME, organism-based; conditions: in vivo; method in brief: as §1
Liver [33] = assay: Biodistribution in Swiss-Webster mouse liver at 3.7 MBq, iv after 60 mins; format: ADME, organism-based; conditions: in vivo, 1 h; method in brief: as §1
Intestine [34] = assay: Biodistribution in Swiss-Webster mouse intestine at 3.7 MBq, iv after 60 mins; format: ADME, organism-based; conditions: in vivo, 1 h; method in brief: as §1

Drug uptake (Mus musculus [1]): Active
Drug uptake (Mus musculus [2]): Active
SMILES: CNc1ccc(/C=C/c2ccc(N)cc2)cc1
Drug uptake (Mus musculus [3]): Active

Drug uptake (Stomach [4]): 0.67 %ID
Drug uptake (Heart [5]): 0.4 %ID
Drug uptake (Kidney [6]): 1.78 %ID
logD [7]: 2.25
Drug uptake (Spleen [8]): 0.28 %ID
Drug uptake [9]: Not Active
Drug uptake [10]: Active
Drug uptake (Brain [11]): Active
Drug uptake (Heart [12]): 0.33 %ID
Drug uptake (Brain [13]): 1.37 %ID
Drug uptake (Kidney [14]): 2 %ID
Drug uptake (Spleen [15]): 0.9 %ID
Drug uptake (Heart [16]): 0.75 %ID
Drug uptake (Kidney [17]): 2.69 %ID
Drug uptake (Brain [18]): Active
Drug uptake (Lung [19]): 0.76 %ID
Drug uptake (Spleen [20]): 0.39 %ID
Drug uptake (Stomach [21]): 1 %ID
Drug uptake [22]: Active
Drug uptake (Liver [23]): 10.83 %ID
Drug uptake (Stomach [24]): 1.21 %ID
Drug uptake (Liver [25]): 15.86 %ID
Drug uptake [26]: Active
Drug uptake (Brain [27]): 1.05 %ID
Drug uptake (Brain [28]): 2.56 %ID
Drug uptake (Lung [29]): 1.2 %ID
Drug uptake (Intestine [30]): 0.65 %ID
Drug uptake (Lung [31]): 0.85 %ID
Drug uptake (Intestine [32]): 0.42 %ID
Drug uptake (Liver [33]): 7.75 %ID
Drug uptake (Intestine [34]): 1.74 %ID
SMILES: [11CH3]Nc1ccc(/C=C/c2ccc(N)cc2)cc1
